Measured values taken from ChEMBL document CHEMBL1137939, “Manipulation of kinetic profiles in 2-aryl propionic acid cyclooxygenase inhibitors” (Bioorg Med Chem Lett, 2004).

target: T1, Prostaglandin G/H synthase 1 (Ovis aries, UniProt P05979); test: Reversible competitive inhibition of prostaglandin G/H synthase 1
T1 sequence (P05979 whole entry): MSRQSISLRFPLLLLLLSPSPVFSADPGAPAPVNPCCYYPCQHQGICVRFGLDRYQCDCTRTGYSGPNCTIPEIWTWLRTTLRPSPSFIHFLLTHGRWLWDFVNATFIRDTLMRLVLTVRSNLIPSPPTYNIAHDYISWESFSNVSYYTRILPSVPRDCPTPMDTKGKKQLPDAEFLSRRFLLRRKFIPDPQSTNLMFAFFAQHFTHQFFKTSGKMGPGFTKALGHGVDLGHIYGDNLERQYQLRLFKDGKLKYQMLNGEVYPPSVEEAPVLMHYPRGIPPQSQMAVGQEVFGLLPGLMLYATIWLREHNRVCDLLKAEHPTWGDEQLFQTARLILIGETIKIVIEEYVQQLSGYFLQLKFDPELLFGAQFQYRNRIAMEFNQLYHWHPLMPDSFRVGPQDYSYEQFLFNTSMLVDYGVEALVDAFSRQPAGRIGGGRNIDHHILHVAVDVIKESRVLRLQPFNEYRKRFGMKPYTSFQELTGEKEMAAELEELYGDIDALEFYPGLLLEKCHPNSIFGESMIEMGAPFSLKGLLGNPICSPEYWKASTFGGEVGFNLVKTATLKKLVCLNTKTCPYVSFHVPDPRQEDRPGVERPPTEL
Outline: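 Ovine seminal vesicle COX-1, purified to >95% (Coomassie SDS-PAGE) and hematin-reconstituted. Coupled cyclooxygenase-peroxidase assay at 22 °C in 0.1 M Tris–HCl pH 8.0, read as TMPD oxidation after arachidonic acid start. Initial rates were taken because the enzyme auto-inactivates. Hydrogen-peroxide-initiated controls checked for peroxidase inhibition.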

**Q.** For `CC(C(=O)N(C)C)c1ccc(-c2ccccc2)cc1` (stereo not given), which IC50 is on record?
**A.** 4.8 µM

**Q.** With `COC(=O)C(C)c1ccc(-c2ccccc2)cc1` (stereo not given) as the molecule, how does the IC50 read?
**A.** 28.5 µM

**Q.** With `CC(C)Cc1ccc(C(C)C(=O)O)cc1[N+](=O)[O-]` (stereo not given) as the molecule, how does the IC50 read?
**A.** 59 µM

**Q.** Which IC50 does the source give for `CNC(=O)C(C)c1ccc(-c2ccccc2)c(F)c1` (stereo not given) here?
**A.** 24 µM

**Q.** Which IC50 does the source give for `CC(C(N)=O)c1ccc(-c2ccccc2)cc1` (stereo not given) here?
**A.** 64.5 µM

**Q.** `COC(=O)C(C)c1ccc(-c2ccccc2)c(F)c1` (stereo not given) was tested. Which IC50 did it give?
**A.** 210 µM

**Q.** For `CC(C(N)=O)c1ccc(-c2ccccc2)c(F)c1` (stereo not given), which IC50 is on record?
**A.** 8.3 µM

**Q.** `CC(C(=O)N(C)C)c1ccc(-c2ccccc2)c(F)c1` (stereo not given) was tested. Which IC50 did it give?
**A.** 215 µM

**Q.** For `CNC(=O)C(C)c1ccc(-c2ccccc2)cc1` (stereo not given), which IC50 is on record?
**A.** 19.5 µM

**Q.** With `CC(C)Cc1ccc(C(C)C(=O)O)cc1Br` (stereo not given) as the molecule, how does the IC50 read?
**A.** 0.11 µM
